Data set [1] deals with Cruzipain (Trypanosoma cruzi) (UniProt P25779). The data set is described as follows: Inhibition of Trypanosoma cruzi catalytic activity of cruzain using Z-FR-AMC as substrate at 100 uM after 10 mins by fluorescence assay.
For data set [2], the system named is Trypanosoma cruzi. The data set is described as follows: Antiparasitic activity against epimastigotes of Trypanosoma cruzi Dm28c assessed as reduction of parasite count after 5 days. It counts as functional. The note with it: 120 h.
Data set [3] concerns Trypanosoma cruzi. The data set is described as follows: Antiparasitic activity against trypomastigotes of Trypanosoma cruzi Y assessed as reduction of parasite count after 24 hrs. It counts as functional.
The nature of data set [4]: Cytotoxicity against BALB/c mouse splenocytes assessed as maximum non-toxic concentration by measuring [3H]-thymidine incorporation after 24 hrs by liquid scintillation counting. It counts as cell-based, Splenocyte. In outline:
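BALB/c splenocytes, 5 x 10^6 cells/well, given compounds at 1.23, 3.7, 33.33 and 100 µg/mL, 1% DMSO final, triplicate; 24 h at 37 °C, 5% CO2. Then 1.0 µCi [3H]-thymidine added; cells harvested and counted by liquid scintillation. Highest non-cytotoxic concentration taken from % incorporation.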

Data set [5] deals with Trypanosoma cruzi. The data set can be described thus: Antitrypanosomal activity against amastigote and trypomastigote forms of Trypanosoma cruzi Tulahuen expressing beta-galactosidase gene infected in mouse L-929 cells assessed as inhibition of parasite growth after 7 days by colorimetric betagalactosidase assay. It counts as functional, organism-based. The note with it: L929, 168 h.

A short description of data set [6]: Cytotoxicity against mouse L929 cells assessed as cell viability after 96 hrs by alamarBlue assay. It counts as cell-based. In outline: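 Uninfected L-929 cells at the same cell number and timing as the beta-galactosidase assay; increasing concentrations starting at the T. cruzi IC50, quadruplicate. After 96 h, alamarBlue added; absorbance at 570 and 600 nm read 6 h later. Viability as % reduction versus untreated; CC50 by linear interpolation.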

A short description of data set [7]: Selectivity index, ratio of CC50 for mouse L929 cells to IC50 for amastigote and trypomastigote forms of Trypanosoma cruzi Tulahuen. It counts as functional. In outline: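 SI = CC50 in uninfected L-929 fibroblasts (alamarBlue, 96 h) divided by IC50 against intracellular amastigote/trypomastigote forms (beta-galactosidase assay, 7 days).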
The target in data set [8] is Cruzipain (Trypanosoma cruzi) (UniProt P25779). The data set can be described thus: Inhibition of Trypanosoma cruzi catalytic activity of cruzain using Z-FR-AMC as substrate at 50 uM after 10 mins by fluorescence assay.
Another data set addresses Cruzipain (Trypanosoma cruzi, UniProt P25779). The data set is described as follows: Inhibition of Trypanosoma cruzi catalytic activity of cruzain using Z-FR-AMC as substrate after 10 mins by fluorescence assay.
In data set [9] the test system is Trypanosoma cruzi. The data set is described as follows: Antitrypanosomal activity against amastigote and trypomastigote forms of Trypanosoma cruzi Tulahuen expressing beta-galactosidase gene infected in mouse L-929 cells assessed as inhibition of parasite growth at 100 uM after 7 days by colorimetric betagalactosidase assay. It counts as functional. To be noted: L929, 168 h.

The test system of data set [10] is Trypanosoma cruzi. The data set can be described thus: Antiparasitic activity against trypomastigotes of Trypanosoma cruzi Y assessed as induction of parasite death at 5 uM after 24 hrs using propidium iodide staining after 24 hrs by flow cytometry analysis. It counts as functional. In outline:
(§1)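 Y strain trypomastigotes (4x10^5) in RPMI-1640 with 10% FBS, exposed to test agent for 24 h at 37 °C, 5% CO2; then stained with propidium iodide and analysed by flow cytometry, at least 10,000 events. Read-out is % PI-positive cells versus untreated parasites; Triton X-100 as positive control. Two independent experiments, each concentration in duplicate.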
(In general: A flow cytometer gives signals particle by particle.)

Data set [11] deals with Trypanosoma cruzi. The data set can be described thus: Antiparasitic activity against trypomastigotes of Trypanosoma cruzi Y assessed as induction of parasite death at 0.5 uM after 24 hrs using propidium iodide staining after 24 hrs by flow cytometry analysis. It counts as functional. In outline:
as §1

In data set [12] the test system is Trypanosoma cruzi. The data set is described as follows: Antiparasitic activity against trypomastigotes of Trypanosoma cruzi Y assessed as induction of parasite death after 24 hrs using propidium iodide staining after 24 hrs by flow cytometry analysis. It counts as functional, organism-based. An outline of the steps: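 Y strain trypomastigotes (4x10^5) in RPMI-1640 + 10% FBS exposed to 0.5 or 5.0 µM of each thiosemicarbazone, benznidazole 25 µM, or Triton X-100, for 24 h at 37 °C, 5% CO2. Then PI-stained and read by flow cytometry, at least 10,000 events. Two independent experiments, duplicates.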

In data set [13] the test system is Trypanosoma cruzi. The data set is described as follows: Antiparasitic activity against trypomastigotes of Trypanosoma cruzi Y assessed as induction of parasite death at 25 uM after 24 hrs using propidium iodide staining after 24 hrs by flow cytometry analysis. It counts as functional. An outline of the steps:
as §1

The source made the active and inactive calls. No cut-off for these calls is given here.

Cruzipain, sequence (P25779 whole entry): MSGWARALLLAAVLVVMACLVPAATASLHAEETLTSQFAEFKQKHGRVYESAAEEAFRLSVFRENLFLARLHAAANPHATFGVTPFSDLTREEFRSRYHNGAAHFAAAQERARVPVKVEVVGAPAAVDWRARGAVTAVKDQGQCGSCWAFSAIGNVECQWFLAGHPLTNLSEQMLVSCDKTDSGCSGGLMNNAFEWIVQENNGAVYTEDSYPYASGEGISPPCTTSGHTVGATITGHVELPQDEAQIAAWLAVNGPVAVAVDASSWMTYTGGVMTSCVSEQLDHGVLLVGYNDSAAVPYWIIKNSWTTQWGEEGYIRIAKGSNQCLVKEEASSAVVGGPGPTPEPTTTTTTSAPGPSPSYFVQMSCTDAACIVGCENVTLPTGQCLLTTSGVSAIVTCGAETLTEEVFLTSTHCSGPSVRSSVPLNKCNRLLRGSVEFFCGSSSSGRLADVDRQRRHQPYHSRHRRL
Cruzipain (Trypanosoma cruzi), sequence (P25779 123-467 limits assumed): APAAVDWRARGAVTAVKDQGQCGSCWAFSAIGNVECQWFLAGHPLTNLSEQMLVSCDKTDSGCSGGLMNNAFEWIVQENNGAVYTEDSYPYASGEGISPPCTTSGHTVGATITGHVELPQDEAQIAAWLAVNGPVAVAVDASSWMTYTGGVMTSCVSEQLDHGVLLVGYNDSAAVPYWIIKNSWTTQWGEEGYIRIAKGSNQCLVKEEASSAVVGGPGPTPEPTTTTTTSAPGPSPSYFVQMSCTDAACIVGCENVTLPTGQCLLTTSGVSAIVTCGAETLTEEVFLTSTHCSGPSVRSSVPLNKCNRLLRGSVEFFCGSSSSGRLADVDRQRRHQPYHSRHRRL

In the case of `C/C(=N\NC(N)=S)C(C)Oc1ccccc1-c1ccccc1` (stereo not drawn), the inhibition (commonly the change of the read-out against control, counted positive when it falls) in data set [1] was “inactive”.
For the compound `NC(=S)N/N=C(\COc1ccc(F)c(Cl)c1)c1ccc(Br)cc1`, the figures for the half-maximal inhibitory concentration (IC50) with Trypanosoma cruzi [2], in the data set on Trypanosoma cruzi [5] and against Cruzipain were 3.4 µM, 9 µM and 0.07 µM, respectively. The CC50 in the data set with Trypanosoma cruzi [3] is 1.7 µM. Moreover, the MNTC at 24 h in [4] turned out to be 2400 nM. Besides, the CC50 at 96 h in data set [6] worked out at 48 µM. In addition, the “Ratio CC50/IC50” value in data set [7] is listed as 5.3. For the same compound, in [8], the inhibition was determined as 93.7%. Besides, the inhibition at 100 µM with Trypanosoma cruzi [9] was above 70%. Moreover, the Activity in the data set with Trypanosoma cruzi [10] came to 34%; in the data set on Trypanosoma cruzi [11] it was 2.7%.
As for `CC(=O)Nc1ccc(OC(C)/C(C)=N/NC(N)=S)cc1` (stereo not drawn), the inhibition entry in data set [1] was “inactive”.
In the case of `NC(=S)N/N=C(\COc1ccc(F)cc1)c1ccc(Br)cc1`, the results for the half-inhibitory concentration (IC50) in the data set on Trypanosoma cruzi [2], with Trypanosoma cruzi [5] and against Cruzipain were 1.8 µM, 15.7 µM and 0.4 µM, respectively. The CC50 in the data set with Trypanosoma cruzi [3] amounted to 3.1 µM. Moreover, the MNTC at 24 h in data set [4] stood at 2600 nM. The CC50 at 96 h in data set [6] was 52.3 µM. In addition, the “Ratio CC50/IC50” value in data set [7] came to 3.3. The compound further had an inhibition in data set [8] of 84%. For the same compound, in the data set with Trypanosoma cruzi [9], the inhibition at 100 µM was above 70%.
On to `CC(C)c1ccc(OC/C(=N\NC(N)=S)c2ccc(Br)cc2)cc1`, for which the values for the IC50 in the data set with Trypanosoma cruzi [2] and in the data set on Trypanosoma cruzi [5] were 3.8 µM and 12.3 µM, respectively. Besides, in the data set on Trypanosoma cruzi [3], the CC50 came to 2.9 µM. In addition, in data set [4], the MNTC at 24 h was above 246000 nM. Moreover, the CC50 at 96 h in [6] was found to be 24.6 µM. Also, the “Ratio CC50/IC50” value in data set [7] is reported as 2. Moreover, the inhibition in data set [8] was 49.7%; with Trypanosoma cruzi [12], “Dose-dependent effect”. For the same compound, the inhibition at 100 µM in the data set with Trypanosoma cruzi [9] is above 70%. In addition, the Activity is listed as 42.2% in the data set with Trypanosoma cruzi [10] and 2.3% with Trypanosoma cruzi [11].
Regarding `O=C(Cn1ccnc1[N+](=O)[O-])NCc1ccccc1` [BENZNIDAZOLE], the CC50 in the data set on Trypanosoma cruzi [3] was determined as 6.2 µM. The “Ratio CC50/IC50” value in data set [7] was 625. The Activity is 4.2% in the data set with Trypanosoma cruzi [10] and 56.4% in the data set on Trypanosoma cruzi [13].
With `NC(=S)N/N=C(\COc1ccc(Cl)c(Cl)c1)c1ccc(Br)cc1`, the half-maximal inhibitory concentration (IC50) (in general, the concentration at which inhibition is half-maximal) in the data set with Trypanosoma cruzi [2] came out at 1.8 µM; in the data set with Trypanosoma cruzi [5] it was 8.3 µM; against Cruzipain it was 0.008 µM. In addition, in the data set on Trypanosoma cruzi [3], the CC50 was determined as 3 µM. In data set [4], the MNTC at 24 h was below 2300 nM. Moreover, in data set [6], the CC50 at 96 h amounted to 23.1 µM. In [7], the “Ratio CC50/IC50” value is given as 2.8. Moreover, the inhibition in [8] came out at 99.1%. The inhibition at 100 µM with Trypanosoma cruzi [9] is above 70%. In addition, the values for the Activity with Trypanosoma cruzi [10] and with Trypanosoma cruzi [11] were 44.9% and 2.3%, respectively.
With `NC(=S)N/N=C(/COc1ccc(Br)cc1)c1ccc(-c2ccccc2)cc1`, the concentration for half-maximal inhibition (IC50) in the data set on Trypanosoma cruzi [2] was found to be 3.9 µM; in the data set with Trypanosoma cruzi [5] it was 3.3 µM; on Cruzipain it was 0.6 µM. In addition, the CC50 in the data set on Trypanosoma cruzi [3] came to 2.1 µM. For the same compound, in [4], the MNTC at 24 h is 2300 nM. The CC50 at 96 h in [6] turned out to be 22.7 µM. Besides, the “Ratio CC50/IC50” value in [7] came to 6.9. Also, in [8], the inhibition is 88.9%. The inhibition at 100 µM with Trypanosoma cruzi [9] is above 70%.
For the compound `NC(=S)N/N=C(/COc1ccc(Br)cc1)c1ccc(Br)cc1`, the half-maximal inhibitory concentration (IC50) is 11.9 µM in the data set with Trypanosoma cruzi [2] and below 8.1 µM in the data set with Trypanosoma cruzi [5]. Also, in the data set on Trypanosoma cruzi [3], the CC50 worked out at 3.9 µM. Further, the MNTC at 24 h in data set [4] was determined as 22600 nM. In addition, in [6], the CC50 at 96 h stood at 22.6 µM. The “Ratio CC50/IC50” value in data set [7] is above 2.8. The same compound returned an inhibition in [8] of 11.8%. Moreover, the inhibition at 100 µM in the data set on Trypanosoma cruzi [9] is above 70%.
As for `CC(=O)Nc1ccc(OC/C(=N\NC(N)=S)c2ccc(Br)cc2)cc1`, the half-maximal inhibitory concentration (IC50) in the data set with Trypanosoma cruzi [2] was found to be 15.6 µM; in the data set on Trypanosoma cruzi [5], 43.2 µM. Further, the CC50 in the data set with Trypanosoma cruzi [3] was determined as 3.5 µM. In [4], the MNTC at 24 h came out at 2400 nM. In addition, the CC50 at 96 h in [6] stood at 94.9 µM. Also, in data set [7], the “Ratio CC50/IC50” value is on record as 2.2. In addition, in data set [8], the inhibition turned out to be 80.7%. Also, the inhibition at 100 µM in the data set on Trypanosoma cruzi [9] was above 70%.

The record behind these values is ChEMBL document CHEMBL3612009, “Synthesis and structure-activity relationship study of a new series of antiparasitic aryloxyl thiosemicarbazones inhibiting Trypanosoma cruzi cruzain” (Eur J Med Chem, 2015).
